According to ChEMBL document CHEMBL4513216, “Probing the Open Global Health Chemical Diversity Library for Multistage-Active Starting Points for Next-Generation Antimalarials” (ACS Infect Dis, 2020):

Assay: Toxicity liver stage against HepG2, at 10uM
Assay type: cell-based
Design: test concentration 10 uM, cell line HepG2-A16-CD81EGFP
Conditions: human, HepG2-A16-CD81EGFP cells; read-out: INHIBITION
Outline: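 Uninfected HepG2-A16-CD81EGFP cells, 3 × 10^3 per well, 1536-well, plated on prespotted compound at 10 μM final, parasite-free screening media added to match infected plates; puromycin 10 μM positive, DMSO 0.5% negative; run in parallel with 48 h PbLuc assay at 37 °C, 5% CO2; viability by CellTiter-Glo luminescence, normalized to controls.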

Row | Structure (SMILES) | cytotoxicity at 10 µM [%]
1 | CCSc1cc(C(=O)N(C(C)C)C2CC2)ccn1 | 6.27
2 | CCNC(=O)NC(=O)CN(CC(C)O)c1ccccc1 (centres undefined) | 1.32
3 | CCc1ncc2c(n1)CN(C(C(N)=O)c1ccccc1)CC2 (centres undefined) | -2.35
4 | COCCN(CCOC)c1nc2c(s1)c(C)nn2C | -40.5
5 | Cc1nnc(CN(Cc2ccc(Cl)c(Cl)c2)C2CC2)o1 | 4.85
6 | CN(C)c1nccc(C2CN(c3cnccn3)CCO2)n1 (centres undefined) | 7.95
7 | CC(C)c1n[nH]c(C2CN(C(=O)Cn3ccccc3=O)CCO2)n1 (centres undefined) | -0.924
8 | CCc1nc(C2CCCN2C(=O)c2ccc(=O)n(CC)n2)no1 (centres undefined) | 2.72
9 | CC1CN(C)c2ccccc2CN1C(=O)c1cc(C#N)cn1C (centres undefined) | 14.6
10 | CN1CCC(Cc2nc(-c3cnccn3)n(C3CCS(=O)(=O)C3)n2)CC1 (centres undefined) | -2.64
11 | Cn1ccc(C(=O)N2CCC3(CCN3c3ncccn3)C2)n1 (centres undefined) | 9.41
12 | CCn1ccnc1CN1CCN(C(C)C(=O)N2CCCCCC2)CC1 (centres undefined) | -7.01
13 | CCc1nnc2n1CCN(C(=O)c1cc3ccc(F)cc3nc1C)C2 | -9.37
14 | Cc1cccc(CN2C[C@@H](C)[C@@]3(CCN(CC(=O)N(C)C)C3=O)C2)c1 | -0.979
15 | O=C(CCC1CCCO1)NCCCO (centres undefined) | 11.2
16 | O=C1C[C@H]2[C@@H](CCN2C(=O)c2cscn2)N1Cc1cccnc1 | -0.184
17 | O=C([C@@H]1CC[C@@H]2[C@@H](CCN2c2ncccn2)O1)N1CCCO1 | 8.79
18 | Cc1nc(-c2ccncc2)nc(N(C)CCc2ccncc2)c1C | 11.6
19 | Cc1nccn1CCN(C)C(=O)C1CCCN(C2CCOCC2)C1 (centres undefined) | 0.417
20 | Cc1cnc(C(=O)N2C[C@@H]3CN(CC4CCCC4)CCO[C@@H]3C2)cn1 | -2.76
21 | c1ccc(-c2nc(CCNCc3cccnc3)co2)cc1 | -5.35
22 | CC(C)(C)C(=O)NCCC(=O)NS(=O)(=O)c1cccc(C#N)c1 | 1.01

Row | Structure (SMILES) | cytotoxicity at 10 µM [%]
23 | COc1ccc(NC(=O)Cn2nc(C)c(C)cc2=O)c(OC)c1 | -3.62
24 | Cc1nc(NC(=O)OC(C)(C)C)sc1C(N)=O | -14.4
25 | O=C(NCc1nc(C2CCCCC2)no1)C1CC(=O)N(C2CCCC2)C1 (centres undefined) | 0.761
26 | Cc1ccc(NC2CCN(C(=O)c3cccnc3O)CC2)nn1 | -27.6
27 | CC(C)(C)NC(=O)CNC(=O)CCc1ccccc1Br | 3.09
28 | O=C1CCNC(=O)N1CC(=O)N1CCC1c1ccc(F)cc1 (centres undefined) | 7.46
29 | COC(=O)CCCNC(=O)N1CCc2c(F)ccc(F)c2C1 | -11.2
30 | O=S(=O)(NCCCn1cncn1)c1ccc2c(c1)CCCC2 | 4.16
31 | CC(C)CN1C(=O)CC[C@H]2CN(C(=O)Cn3ccc(=O)cc3)CC[C@H]21 | 0.582
32 | CCC1=N[C@@]2(CC[C@@H]3CN(Cc4ccccc4F)C[C@@H]32)C(=O)N1 | -1.22
33 | CN(C)C(=O)c1ccc2c(c1)N(C)C(CC(=O)NCc1ncc[nH]1)CO2 (centres undefined) | -5.93
34 | O=C(N1CCCC1)N1C[C@H]2CCC[C@@]2(COCc2ccccn2)C1 | -106
35 | CC(=O)N1CCC(NC(=O)c2cc(S(N)(=O)=O)ccc2C)CC1 | 11.7
36 | CNS(=O)(=O)CC(=O)N1CCC(c2cc3ccccc3[nH]2)CC1 | 3.12
37 | CS(=O)(=O)NCc1ncn2c1CN(C(=O)C1CCCCC1)CCC2 | -71.2
38 | COCCN1CCn2cc(CN(C)Cc3ccco3)nc2C1 | -74.9
39 | N#Cc1ccnc(N2CCN(CC(O)c3ccc(F)cc3)CC2)c1 (centres undefined) | 2.99
40 | Cn1cc(Nc2cccc(C(=O)N(CC(N)=O)C3CCCC3)c2)cn1 | -1.78
41 | COc1cccc2ccc(N3CCC(O)(C(=O)O)CC3)nc12 | 3.13
42 | Cn1nc2c(cc1=O)CN(Cc1nc(C(C)(C)C)no1)CC2 | -2.86
43 | COc1cccc(CN(C)c2ncc(C(N)=O)cc2Cl)c1 | 2.53
44 | N#Cc1ccc(Nc2nc3c(s2)C(=O)CN(CC2CC2)C3)cc1 | -5.28
